Assay results reported in ChEMBL document CHEMBL3352378, “Novel carbazole inhibits phospho-STAT3 through induction of protein-tyrosine phosphatase PTPN6” (J Med Chem, 2014).
Calls of active or inactive are those of the source. No cut-off for these calls is given here.

Assays:
[1] = system: MDA-MB-468; test: Cytotoxicity against human MDA-MB-468 cells after 72 hrs by MTT assay; type: functional, cell-based
Summary of the method: (§1)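 Cells exposed to increasing concentrations for about 72 h, and viability read by MTT. EC50 fitted with CompuSyn. Two independent experiments, each in triplicate, mean ± SEM. Compound stocks 10 mM in DMSO.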

[2] = target: Signal transducer and activator of transcription 3 (Homo sapiens) (UniProt P40763); test: Inhibition of STAT3 in human Hs578T cells assessed as reduction of IL-6 induced transactivation incubated for 1 hr prior to IL-6 challenge measured after 2 hrs by luciferase reporter gene assay; type: cell-based; conditions: Hs-578T
Summary of the method: (§2)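 Cells transfected with the APRE-Luc STAT3-responsive reporter. Pretreated 1 h with increasing concentrations, then given 5 ng/mL IL-6: 2 h for HS578T, 16 h for MCF7. Luciferase read afterwards; relative activity as mean ± SD of triplicates.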

[3] = target: Signal transducer and activator of transcription 3 (Homo sapiens) (UniProt P40763); test: Inhibition of STAT3 in human SUM149PT cells assessed as reduction of cyclin D1 mRNA expression at 0.3 to 1 uM after 24 hrs by RT-PCR analysis; type: cell-based
Summary of the method: (§3)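 HS578T and SUM149PT cells treated for 24 h with increasing concentrations. Transcripts measured by RT-PCR, normalized to GAPDH as loading control.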

[4] = system: A549; test: Cytotoxicity against human A549 cells after 72 hrs by MTT assay; type: functional; conditions: A549, 72 h; summary of the method: as §1
[5] = target: Signal transducer and activator of transcription 3 (Homo sapiens) (UniProt P40763); test: Inhibition of STAT3 in human Hs578T cells assessed as reduction of IL-6 induced STAT3 phosphorylation at Y705 incubated for 2 hrs prior to IL-6 challenge measured after 30 mins by Western blotting analysis; type: cell-based; conditions: Hs-578T
Summary of the method: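 Cells pretreated with compound for 2 h, then stimulated with IL-6 at 5 ng/mL for 30 min. Lysates immunoblotted for phospho-STAT3 (Y705), with β-actin as loading control.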

[6] = system: SUM149PT; test: Induction of PTPN6 mRNA expression in human SUM149PT cells after 24 hrs by RT-PCR analysis; type: functional, cell-based
Summary of the method: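 HS578T and SUM149PT cells given increasing concentrations for 24 h. PTPN6 mRNA measured by RT-PCR, with GAPDH as loading control.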

[7] = system: MDA-MB-231; test: Cytotoxicity against human MDA-MB-231 cells after 72 hrs by MTT assay; type: functional, cell-based; summary of the method: as §1
[8] = system: Hs-578T; test: Cytotoxicity against human Hs578T cells after 72 hrs by MTT assay; type: functional, cell-based; summary of the method: as §1
[9] = system: SUM149PT; test: Antitumor activity against human SUM149 cells xenografted in athymic Balb/c nude mouse assessed as reduction in pSTAT3 level at 30 mg/kg, ip administered every other day for 5 days measured on day 5 by Western blotting analysis; type: functional, organism-based; parameters: dose 30 mg/kg
Summary of the method: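 SUM149 subcutaneous xenografts in nude mice (n = 5), dosed ip every other day in Cremophore/PEG400/PBS vehicle. Tumors taken on day 5 were immunoblotted for PTPN6, STAT3 and pSTAT3, with GAPDH as control. PTPN6 quantified by densitometry with a one-tailed t test.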

[10] = Cytotoxicity against human PC3 cells after 72 hrs by MTT assay; type: functional; conditions: PC-3, 72 h; summary of the method: as §1
[11] = system: A549; test: Antitumor activity against human A549 cells xenografted in athymic Balb/c nude mouse at 10 mg/kg, ip administered every other day for 27 days measured up to day 27; type: functional; conditions: 648 h, route intraperitoneal, read-out: TGI
Summary of the method: (§4)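 Male and female athymic nude mice (18–22 g) implanted subcutaneously in the right auxiliary region with 3×10^6 A549 cells. Mice were randomized into groups of five 3 days after implantation, and dosing started at about 50 mm³ tumor. Working solution 1 mg/mL in 10% Cremophore/3% PEG400/87% PBS; ip every other day, vehicle control. Caliper volume L×w×w/2, mean ± SEM, n = 5.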

[12] = target: Signal transducer and activator of transcription 3 (Homo sapiens) (UniProt P40763); test: Inhibition of STAT3 in human MCF7 cells assessed as reduction of IL-6 induced transactivation incubated for 1 hr prior to IL-6 challenge measured after 16 hrs by luciferase reporter gene assay; type: cell-based; summary of the method: as §2
[13] = system: Mus musculus; test: Toxicity in athymic Balb/c nude mouse xenografted with human SUM149 cells assessed as lethargy at 10 to 30 mg/kg, ip administered every other day for 5 days; type: organism-based; parameters: dose 10-30 mg/kg, route intraperitoneal; conditions: in vivo, 120 h
Summary of the method: (§5)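 SUM149 cells (3×10^6) implanted subcutaneously in the right auxiliary region of male and female athymic nude mice (18–22 g). Groups of five, randomized; dosed ip every other day at 10 or 30 mg/kg from 1 mg/mL Cremophore 10%/PEG400 3%/PBS vehicle, vehicle control. Tumor volume by caliper (L×w×w/2); body weight, appetite, activity and lethargy monitored.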

[14] = system: A549; test: Antitumor activity against human A549 cells xenografted in athymic Balb/c nude mouse at 10 mg/kg, ip administered every other day for 27 days measured on day 5; type: functional; conditions: route intraperitoneal, read-out: TGI; summary of the method: as §4
[15] = target: Signal transducer and activator of transcription 3 (Homo sapiens) (UniProt P40763); test: Inhibition of STAT3C-mediated transcription in human Hs578T cells at 1 uM after 24 hrs by luciferase reporter gene assay; type: cell-based; conditions: Hs-578T
Summary of the method: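 HS578T cells co-transfected with a constitutively active STAT3 (STAT3C) expression vector and the APRE-Luc reporter. Treated at 1 μM for 24 h, with JAK2 inhibitor AZD1480 for comparison. Luciferase measured; mean ± SD of triplicates.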

[16] = Drug uptake in human MDA-MB-231 cell nucleus at 10 uM after 1 hr by two-photon confocal microscopy; type: ADME, cell-based; conditions: mda-mb-231, 1 h
Summary of the method: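 MDA-MB-231 cells grown overnight on fibronectin/[…]-coated slides, then given 10 μM compound or DMSO for 1 h. Cells washed with PBS and fixed in 4% formaldehyde. Two-photon excitation at 725 nm, emission collected through a 500–550 nm filter.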

[17] = target: Signal transducer and activator of transcription 3 (Homo sapiens) (UniProt P40763); test: Inhibition of STAT3 in human SUM149PT cells assessed as reduction of cyclin D1 level at 0.3 to 3 uM after 24 hrs by Western blotting analysis; type: cell-based
Summary of the method: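 HS578T and SUM149PT cells given increasing concentrations for 24 h. Lysates immunoblotted with the indicated antibodies, β-actin as loading control.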

[18] = system: MDA-MB-436; test: Cytotoxicity against human MDA-MB-436 cells after 72 hrs by MTT assay; type: functional, cell-based; summary of the method: as §1
[19] = Antitumor activity against human SUM149 cells xenografted in athymic Balb/c nude mouse at 10 to 30 mg/kg, ip administered every other day for 5 days measured on day 5; type: functional, SUM149PT; conditions: dose mg/kg 10-30; route intraperitoneal; summary of the method: as §5
[20] = target: Signal transducer and activator of transcription 3 (Homo sapiens) (UniProt P40763); test: Inhibition of STAT3 in human Hs578T cells assessed as reduction of survivin mRNA expression at 0.3 to 1 uM after 24 hrs by RT-PCR analysis; type: cell-based; conditions: Hs-578T; summary of the method: as §3
[21] = system: A549; test: Antitumor activity against human A549 cells xenografted in athymic Balb/c nude mouse at 10 mg/kg, ip administered every other day for 27 days measured on day 9; type: functional; conditions: route intraperitoneal, read-out: TGI; summary of the method: as §4
[22] = system: SUM1315MO2; test: Cytotoxicity against human SUM1315MO2 cells after 72 hrs by MTT assay; type: functional, cell-based; summary of the method: as §1

Signal transducer and activator of transcription 3 (Homo sapiens), sequence (P40763 whole entry): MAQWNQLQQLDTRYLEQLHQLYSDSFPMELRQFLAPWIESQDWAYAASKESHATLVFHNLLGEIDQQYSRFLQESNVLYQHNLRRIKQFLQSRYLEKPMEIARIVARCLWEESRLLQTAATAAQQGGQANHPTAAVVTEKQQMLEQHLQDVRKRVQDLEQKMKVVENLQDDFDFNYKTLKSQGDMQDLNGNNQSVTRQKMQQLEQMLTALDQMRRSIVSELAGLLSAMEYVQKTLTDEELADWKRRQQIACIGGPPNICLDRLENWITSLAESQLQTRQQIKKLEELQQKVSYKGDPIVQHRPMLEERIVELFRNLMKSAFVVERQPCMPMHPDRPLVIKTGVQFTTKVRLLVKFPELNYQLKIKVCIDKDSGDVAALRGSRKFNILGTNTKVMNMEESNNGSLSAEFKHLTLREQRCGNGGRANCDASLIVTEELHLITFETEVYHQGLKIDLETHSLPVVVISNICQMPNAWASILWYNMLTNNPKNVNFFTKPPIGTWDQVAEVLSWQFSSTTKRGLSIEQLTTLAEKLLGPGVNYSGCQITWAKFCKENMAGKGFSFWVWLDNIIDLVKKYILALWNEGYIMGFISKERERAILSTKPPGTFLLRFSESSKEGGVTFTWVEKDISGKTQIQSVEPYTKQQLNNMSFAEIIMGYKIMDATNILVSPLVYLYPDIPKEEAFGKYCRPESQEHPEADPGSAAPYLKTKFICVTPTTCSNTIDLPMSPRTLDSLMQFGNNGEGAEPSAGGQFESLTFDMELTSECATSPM

inhibition [2]: Dose-dependent effect | inhibition [3]: Active | inhibition [5]: Dose-dependent effect | inhibition [12]: Active | inhibition [15]: Active | Drug uptake [16]: Not Active | inhibition [17]: Active
SMILES: Cc1c(OS(=O)(=O)c2cccc3c(N(C)C)cccc23)ccc2c1[nH]c1cc(O)ccc12
Activity [1]: Active | GI50 [4]: 2500 nM | Activity [6]: Dose-dependent effect | Activity [7]: Active | Activity [8]: Active | Activity [9]: Active | GI50 [10]: 3000 nM | inhibition in vivo at 10 mg/kg [11]: 54.9% | Activity [13]: Non-toxic | inhibition in vivo at 10 mg/kg [14]: 68.7% | Activity [18]: Active | TGI [19]: 57% | inhibition [20]: Active | inhibition in vivo at 10 mg/kg [21]: 73.8% | Activity [22]: Active
